Data set [1] in a line: AUC (0 to infinity) in iv dosed mouse. Format: ADME, organism-based. The arrangement: route intravenous, time infinity. To be noted: plasma.
The test system of data set [2] is Marmota monax. As to the kind of experiment: AUC (0 to infinity) in woodchuck hepatitis virus -negative woodchucks assessed as 9-(beta-D-1,3-dioxolan-4-yl)guanine at 33.3 mg/kg, iv administered as single dose followed by dose of 33.3 mg/kg, po after 4 weeks washout period. In kind it is ADME, organism-based, Plasma. To be noted: in vivo, 672 h. A digest of the protocol: (§1)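 Three WHV-negative adult woodchucks got a 33.3 mg/kg iv bolus, with one saline control. After a 4-week washout the same three got 33.3 mg/kg orally. Blood was drawn predose and at 0.25–24 h. Serum APD and DXG were measured by HPLC-UV (LOQ 0.2 µM) and analysed noncompartmentally. AUC0-∞ used the trapezoidal rule, extrapolated by Clast/λz.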

Data set [3] can be described thus: Oral bioavailability in mouse. Format: ADME, organism-based. To be noted: in vivo.
The test system of data set [4] is Marmota monax. The data set is described as follows: Cmax in woodchuck hepatitis virus-negative woodchucks assessed as 9-(beta-D-1,3-dioxolan-4-yl)guanine at 33.3 mg/kg iv followed by after 4 weeks washout period administered 33.3 mg/kg, po. In kind it is ADME, organism-based. To be noted: in vivo, 672 h. In outline:
as §1

For data set [5], the system named is Marmota monax. As to the kind of experiment: Terminal elimination half life in woodchuck hepatitis virus -negative woodchucks assessed as 9-(beta-D-1,3-dioxolan-4-yl)guanine at 33.3 mg/kg, iv administered as single dose followed by dose of 33.3 mg/kg, po after 4 weeks washout period. Conditions: in vivo, 672 h. Format: ADME, organism-based. In outline: as §1

Data set [6] in a line: AUC (0 to infinity) in orally dosed mouse. In kind it is ADME, organism-based. The arrangement: route oral, time infinity. To be noted: plasma, po.
A further data set relates to Mus musculus. As to the kind of experiment: Terminal elimination half life in orally dosed mouse assessed as 9-(beta-D-1,3-dioxolan-4-yl)guanine. Conditions: in vivo, po. Format: ADME, organism-based.
The subject of data set [7] is Marmota monax. As to the kind of experiment: AUC (0 to infinity) in woodchuck hepatitis virus-negative woodchucks assessed as 9-(beta-D-1,3-dioxolan-4-yl)guanine at 33.3 mg/kg, iv administered as single dose. Also on record: time infinity, dose 33.3 mg/kg, route intravenous. Conditions: in vivo. Format: ADME, organism-based, Plasma. A digest of the protocol:
as §1

For data set [8], the system named is Marmota monax. The data set is described as follows: Terminal elimination half life in woodchuck hepatitis virus-negative woodchucks assessed as 9-(beta-D-1,3-dioxolan-4-yl)guanine at 33.3 mg/kg, iv administered as single dose. The arrangement: dose 33.3 mg/kg, route intravenous. Conditions: in vivo. In kind it is ADME, organism-based. A digest of the protocol: as §1

The next data set relates to Rhesus monkey. As to the kind of experiment: Terminal elimination half life in orally dosed monkey assessed as 9-(beta-D-1,3-dioxolan-4-yl)guanine. To be noted: in vivo, po. In kind it is ADME, organism-based, Macaca mulatta.
Data set [9] deals with Marmota monax. The data set is described as follows: Cmax in woodchuck hepatitis virus-negative woodchucks assessed as 9-(beta-D-1,3-dioxolan-4-yl)guanine at 33.3 mg/kg, iv administered as single dose. In kind it is ADME, organism-based. Also on record: dose 33.3 mg/kg, route intravenous. Conditions: in vivo. In outline: as §1
For data set [10], the system named is Woodchuck hepatitis virus. The data set is described as follows: Antiviral activity against woodchuck hepatitis virus infected woodchucks assessed as log reduction of serum viral DNA per ml of serum after 4 weeks. Format: functional.
Data set [11] has as its system Woodchuck hepatitis virus. The data set is described as follows: Antiviral activity against woodchuck hepatitis virus infected woodchucks assessed as log reduction of serum viral DNA per ml of serum after 12 weeks. In kind it is functional.

One may read the AUC(0-inf) as the area under the concentration-time curve extrapolated to infinity. As a reminder, the AUC is concentration integrated over time. By Cmax is commonly meant the maximum level reached in the sampled fluid or tissue. For the compound `Nc1nc2c(ncn2[C@H]2CO[C@@H](CO)O2)c(=O)[nH]1`, the AUC(0-inf) in [1] is 818 µM·h; in data set [6] it was 930 µM·h. Besides, the exposure (AUC) in the data set on Marmota monax [2] was 309.7 µM·h; with Marmota monax [7], 146.2 µM·h. Further, the bioavailability in data set [3] is 114%. For the same compound, the Cmax worked out at 20.3 µM in the data set with Marmota monax [4] and 24.6 µM in the data set with Marmota monax [9]. Moreover, the “beta t1/2” value in the data set on Marmota monax [5] was determined as 12.1 h; in the data set with Mus musculus it was 1 h; with Marmota monax [8] it was 3.7 h; in the data set with Rhesus monkey, 1.5 h.

For the compound `CC(C)(C)C(=O)OCOP(=O)(COCCn1cnc2c(N)ncnc21)OCOC(=O)C(C)(C)C` [ADEFOVIR DIPIVOXIL], the Activity in data set [10] was 1.8; in [11], above 2.5.

Regarding `CC(C)OC(=O)OCOP(=O)(CO[C@H](C)Cn1cnc2c(N)ncnc21)OCOC(=O)OC(C)C.O=C(O)/C=C/C(=O)O` [TENOFOVIR DISOPROXIL FUMARATE], the Activity in [10] amounted to 1.5.

With `Nc1ncnc2c1ncn2[C@H]1C[C@H](O)[C@@H](CO)O1` [DEOXYADENOSINE], the Activity in data set [10] came out at 1.5.

As to `CCCCCCCCCCCCCCCCOCCCOP(=O)(O)OCCOCn1cnc2c(=O)[nH]c(N)nc21`, in data set [10], the Activity was 1.4.

Take `CC(=O)OCC(CCn1cnc2cnc(N)nc21)COC(C)=O` [FAMCICLOVIR]: the Activity in data set [10] is reported as 1.4.

For the compound `Nc1ccn([C@@H]2CS[C@H](CO)O2)c(=O)n1` [LAMIVUDINE], in [10], the Activity is listed as 2.5.

The record behind these values is ChEMBL document CHEMBL1154402, “Antiviral effect of orally administered (-)-beta-D-2-aminopurine dioxolane in woodchucks with chronic woodchuck hepatitis virus infection” (Antimicrob Agents Chemother, 2007).
